Our source for the IC50, MIC and Activity values is ChEMBL document CHEMBL1833970, “One-pot syntheses of pseudopteroxazoles from pseudopterosins: a rapid route to non-natural congeners with improved antimicrobial activity” (J Nat Prod, 2011).

As usually defined, the IC50 is the midpoint of a concentration-inhibition curve. A high value points to a need for much substance. One may read the MIC as the lowest concentration found to suppress growth. Read a low MIC as inhibition by little substance.

In brackets after ≈: the same amount, converted by molar mass. Activity calls are given as the source filed them. No cut-off for these calls is given here.

The test system of test [1] is Enterococcus faecium. Briefly: Antimicrobial activity against vancomycin-resistant Enterococcus faecium Ef 379 after 22 hrs by microbroth dilution antibiotic susceptibility assay. The test is classed as functional, organism-based. The following applies: Ef 379, 22 h. The essentials: (§1)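 CLSI M7-A6 broth microdilution, run in triplicate. Compounds were made up in sterile 20% DMSO and serially diluted to eight concentrations. Plates carried uninoculated and untreated controls (media + 20% DMSO) plus a control antibiotic column. OD600 was read at time zero and after 22 h at 37 °C. Time-zero readings were subtracted, survival was calculated relative to vehicle wells, and IC50 was derived.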
Background: Broth dilution looks for growth in wells or tubes with falling amounts of substance.

Test [2] has as its system Staphylococcus aureus. Briefly: Antimicrobial activity against methicillin-resistant Staphylococcus aureus ATCC 33591 after 22 hrs by microbroth dilution antibiotic susceptibility assay. It is filed as functional, organism-based. The following applies: ATCC 33591, 22 h. An outline of the steps: as §1
The test system of test [3] is Mycolicibacterium smegmatis. Briefly: Antimicrobial activity against Mycobacterium smegmatis ATCC 12051 after 5 days by microbroth dilution antibiotic susceptibility assay. It is filed as functional. The conditions noted are these: ATCC 12051, 120 h. An outline of the steps: (§2)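 Microbroth dilution per CLSI M24-A for fast-growing mycobacteria. Compounds prepared in sterile 20% DMSO and serially diluted to eight concentrations, triplicate on separate plates. Uninoculated and untreated (media + 20% DMSO) controls plus a control antibiotic column. Incubated 5 days at 30 °C; growth relative to untreated wells scored visually to give MIC.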

Test [4] deals with Mycolicibacterium diernhoferi. Briefly: Antimicrobial activity against Mycobacterium diernhoferi ATCC 19340 after 5 days by microbroth dilution antibiotic susceptibility assay. It is filed as functional. The following applies: ATCC 19340, 120 h. The essentials: as §2
For test [5], the system named is Pseudomonas aeruginosa. The experiment in a line: Antimicrobial activity against Pseudomonas aeruginosa ATCC 14210 after 22 hrs by microbroth dilution antibiotic susceptibility assay. It is filed as functional, organism-based. An outline of the steps:
(§3)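 Microbroth dilution per CLSI M7-A6. Compounds in sterile 20% DMSO, serially diluted to eight concentrations, tested in triplicate with uninoculated and untreated controls. Control antibiotic was gentamycin for P. aeruginosa, ciprofloxacin for P. vulgaris and nystatin for C. albicans. OD600 read at time zero and after 22 h at 37 °C. Survival relative to vehicle calculated after baseline subtraction; IC50 derived.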

Test [6] concerns Candida albicans. The experiment in a line: Antimicrobial activity against Candida albicans ATCC 14035 after 22 hrs by microbroth dilution antibiotic susceptibility assay. The test is classed as functional, organism-based. The essentials:
as §3

Test [7] concerns Proteus vulgaris. The experiment in a line: Antimicrobial activity against Proteus vulgaris ATCC 12454 after 22 hrs by microbroth dilution antibiotic susceptibility assay. It is filed as functional, organism-based. An outline of the steps:
as §3

With `CC(C)=C[C@@H]1C[C@H](C)[C@H]2CC[C@H](C)c3c2c1c(C)c1nc(CCC(N)=O)oc31`, the half-maximal inhibitory concentration (IC50) in test [1] and in test [2] was 7 µg/mL (≈ 18.4 µM) each time. Also, the MIC in test [3] and in test [4] was 4 µg/mL (≈ 10.5 µM) each time. Moreover, the outcome in test [5] and in test [6] was inactive.
In the case of `CC(C)=C[C@@H]1C[C@H](C)[C@H]2CC[C@H](C)c3c2c1c(C)c1nc(CCC(=O)O)oc31`, the IC50 in test [1] and in test [2] was 12 µg/mL (≈ 31.5 µM) throughout. Besides, the MIC is 8 µg/mL (≈ 21 µM) in test [3] and 4 µg/mL (≈ 10.5 µM) in test [4]. Also, the outcome in test [5] and in test [6] was inactive.
With `CC(C)=C[C@@H]1C[C@H](C)[C@H]2CC[C@H](C)c3c2c1c(C)c1nc([C@@H](C)O)oc31`, the IC50 in test [1] and in test [2] was more than 128 µg/mL each time. Also, the MIC was 16 µg/mL (≈ 45.3 µM) in test [3] and 8 µg/mL (≈ 22.6 µM) in test [4]. The outcome in test [5] and in test [6] was inactive.
For the molecule `CSCCc1nc2c(C)c3c4c(c2o1)[C@@H](C)CC[C@@H]4[C@@H](C)C[C@H]3C=C(C)C`, the IC50 in test [1] and in test [2] was more than 128 µg/mL throughout. For the same molecule, the MIC in test [3] and in test [4] was 16 µg/mL (≈ 41.7 µM) throughout. Also, the result in test [5] and in test [6] was inactive.
In the case of `CCCCCc1nc2c(C)c3c4c(c2o1)[C@@H](C)CC[C@@H]4[C@@H](C)C[C@H]3C=C(C)C` [HOMOPSEUDOPTEROXAZOLE], the IC50 in test [1] and in test [2] was more than 128 µg/mL throughout. The MIC in test [3] and in test [4] was more than 64 µg/mL in each case. Moreover, the result in test [5] and in test [6] was inactive.
On to `COC(=O)CCc1nc2c(C)c3c4c(c2o1)[C@@H](C)CC[C@@H]4[C@@H](C)C[C@H]3C=C(C)C`, for which the IC50 in test [1] and in test [2] was more than 128 µg/mL in each case. The MIC in test [3] and in test [4] was more than 128 µg/mL throughout. Further, the result in test [5] and in test [6] was inactive.
Consider `CC(C)=C[C@@H]1C[C@H](C)[C@H]2CC[C@H](C)c3c2c1c(C)c1nc(Cc2ccccc2)oc31`, for which the IC50 in test [1] and in test [2] was more than 128 µg/mL in each case. Also, the results for the MIC in test [3] and in test [4] were more than 64 µg/mL and 4 µg/mL (≈ 10 µM), respectively. For the same molecule, the outcome in test [5] and in test [6] was inactive.
As to `CC(C)=C[C@@H]1C[C@H](C)[C@H]2CC[C@H](C)c3c2c1c(C)c1ncoc31` [PSEUDOPTEROXAZOLE], the IC50 in test [1] is 13 µg/mL (≈ 42 µM); in test [2], more than 128 µg/mL. The result in test [7], in test [5] and in test [6] was inactive. The results for the MIC in test [3] and in test [4] were 2 µg/mL (≈ 6.46 µM) and 4 µg/mL (≈ 12.9 µM), respectively.
Turning to `CC(C)=C[C@@H]1C[C@H](C)[C@H]2CC[C@H](C)c3c2c1c(C)c1nc(CC(N)=O)oc31`, the IC50 worked out at 4 µg/mL (≈ 10.9 µM) in test [1] and 3 µg/mL (≈ 8.19 µM) in test [2]. Also, the result in test [7], in test [5] and in test [6] was inactive. For the same molecule, the MIC in test [3] was 4 µg/mL (≈ 10.9 µM); in test [4], 2 µg/mL (≈ 5.46 µM).
Consider `CC[C@H](C)c1nc2c(C)c3c4c(c2o1)[C@@H](C)CC[C@@H]4[C@@H](C)C[C@H]3C=C(C)C`, for which the IC50 in test [1] and in test [2] was more than 128 µg/mL in each case. In addition, the MIC in test [3] and in test [4] was more than 64 µg/mL in each case. The result in test [5] and in test [6] was inactive.
With `COc1ccccc1-c1nc2c(C)c3c4c(c2o1)[C@@H](C)CC[C@@H]4[C@@H](C)C[C@H]3C=C(C)C`, the IC50 in test [1] and in test [2] was more than 128 µg/mL in each case. Also, the minimal inhibitory concentration (MIC) in test [3] and in test [4] was more than 64 µg/mL each time. In addition, the result in test [5] and in test [6] was inactive.
The molecule `CN[C@H](CC(C)C)C(=O)N[C@H]1C(=O)N[C@@H](CC(N)=O)C(=O)N[C@H]2C(=O)N[C@H]3C(=O)N[C@H](C(=O)N[C@H](C(=O)O)c4cc(O)cc(O)c4-c4cc3ccc4O)[C@H](O)c3ccc(c(Cl)c3)Oc3cc2cc(c3O[C@@H]2O[C@H](CO)[C@@H](O)[C@H](O)[C@H]2O[C@H]2C[C@](C)(N)[C@H](O)[C@H](C)O2)Oc2ccc(cc2Cl)[C@H]1O` [VANCOMYCIN] displayed an IC50 in test [2] of 12.2 µg/mL (≈ 8.45 µM).
Regarding `CC(C)=C[C@@H]1C[C@H](C)[C@H]2CC[C@H](C)c3c2c1c(C)c1nc(-c2ccc(F)cc2)oc31`, the MIC in test [3] and in test [4] was more than 64 µg/mL in each case. The result in test [5] and in test [6] was inactive.
For `CC(C)=C[C@@H]1C[C@H](C)[C@H]2CC[C@H](C)c3c2c1c(C)c1nc(C)oc31`, the IC50 is 2.5 µg/mL (≈ 7.73 µM) in test [1] and more than 128 µg/mL in test [2]. In addition, the MIC in test [3] turned out to be 8 µg/mL (≈ 24.7 µM); in test [4], 4 µg/mL (≈ 12.4 µM). Further, the outcome in test [5] and in test [6] was inactive.
In the case of `CC(C)=C[C@@H]1C[C@H](C)[C@H]2CC[C@H](C)c3c2c1c(C)c1ocnc31` [ISOPSEUDOPTEROXAZOLE], the IC50 in test [1] was 13 µg/mL (≈ 42 µM); in test [2], more than 128 µg/mL. Also, the MIC in test [3] and in test [4] was 8 µg/mL (≈ 25.9 µM) throughout. Also, the result in test [5] and in test [6] was inactive.
On to `CO[C@H]1/C=C/O[C@@]2(C)Oc3c(C)c(O)c4c(O)c(c(/C=N/N5CCN(C)CC5)c(O)c4c3C2=O)NC(=O)/C(C)=C\C=C\[C@H](C)[C@H](O)[C@@H](C)[C@@H](O)[C@@H](C)[C@H](OC(C)=O)[C@@H]1C` [RIFAMPIN], for which 8.75 µg/mL (≈ 10.6 µM) corresponded to half-maximal inhibition in test [1] (IC50). For the same molecule, the minimal inhibitory concentration (MIC) in test [3] and in test [4] was 4 µg/mL (≈ 4.86 µM) in each case.
Consider `NNC(=O)c1ccncc1` [ISONIAZID], for which the MIC turned out to be 1 µg/mL (≈ 7.29 µM) in test [3] and 0.25 µg/mL (≈ 1.82 µM) in test [4].
